Laboratory results as given in article PMC11482445 (Journal of neurochemistry, 2024).
Read-outs that look alike come from different tables or passages of the source.

Key:
[1] = cited from earlier work
[2] = format: in vivo, mice
[3] = cited from earlier work; remark: listed apart in the source
[4] = format: in vivo, mice; remark: listed apart in the source
How it was run: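 Mice (isoflurane-anesthetized or awake) given IV tracer (>99% radiochemical purity, in 95% 20 mM sodium phosphate pH 8.0/5% EtOH); euthanized 35 min later. Brain homogenized in 0.4 N HClO4 (~1:2 w/v) by 30 s ultrasonication at 4 °C, spun 21,000 RCF, 8 °C, 7 min. Plasma and pH-neutralized supernatant passed through 10K filter, then radio-HPLC on C18 with 10 mM NH4HCO3 pH 8.0/MeCN (96:4). Samples kept on ice. Percent parent fraction reported.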

CYP2E1 [5] = conditions: humans, DSF treatment; cited from earlier work
[6] = humans, 24h after oral administration of ^14C-labeled 4AP; cited from earlier work
CYP2E1 [7] = conditions: in vitro competition assay; cited from earlier work
[8] = not told; cited from earlier work

Compound: Nc1ccncc1[18F] [[^18F]3F4AP, 3-[^18F]fluoro-4-aminopyridine]
- brain uptake SUV at 4 min ([1]; NHPs, brain, 4 min): > 3
- parent fraction (metabolic stability) ([1]; NHPs, up to 2h post-injection): > 90%
- brain SUV 90 min post-injection ([1]; anesthetized NHPs, brain TAC, Fig. 3A): ~ 1.50
- SUV90 min-WB (NHP) ([1]; anesthetized NHPs, whole blood, 90 min): 0.946
- SUV35 min-br (awk mice) ([2]; brain, 35 min post-injection, IV, awake mice, n = 20, mean ± SEM): 0.28 ± 0.04
- WB and brain SUV values, awake vs anesthetized mice ([2]; euthanized at 60 sec (1 min) post-tracer injection, Fig. S1): no significant differences
- SUV35 min-WB (awk mice) ([2]; whole blood, 35 min post-injection, IV, awake mice, mean ± SEM): 0.51 ± 0.05
- SUV35 min-WB (iso mice) ([2]; whole blood, 35 min post-injection, IV, isoflurane-anesthetized mice, mean ± SEM): 0.66 ± 0.08
- brain SUV 90 min post-injection ([3]; awake humans, brain TAC, Fig. 3A): 0.54
- SUV90 min-WB (human) ([3]; awake humans, whole blood, 90 min): 0.87
- parent remaining in blood ([3]; humans, 1h post-injection): less than 50%
- percent parent fraction in brain (%PFawk-br) ([4]; brain, awake mice, 35 min post-tracer, n = 8, mean ± SEM): 80.3 ± 2.7%
- proportion of radiometabolites in the brain, anesthetized mice ([4]; brain, isoflurane-anesthetized mice, 35 min): 1.6%
- percent parent fraction in brain (%PFiso-br) ([4]; brain, isoflurane-anesthetized mice, 35 min post-tracer, n = 5, mean ± SEM): 98.4 ± 0.2%
- concentration of metabolites in plasma, awake mice ([4]; plasma, awake mice, 35 min): 82.3%
- percent parent fraction in plasma (%PFawk-pl) ([4]; plasma, awake mice, 35 min post-tracer, n = 11, mean ± SEM): 17.7 ± 1.7%
- concentration of metabolites in plasma, anesthetized mice ([4]; plasma, isoflurane-anesthetized mice, 35 min): 25.2%
- percent parent fraction in plasma (%PFiso-pl) ([4]; plasma, isoflurane-anesthetized mice, 35 min post-tracer, n = 10, mean ± SEM): 74.8 ± 1.6%

Compound: CCN(CC)C(=S)SSC(=S)N(CC)CC [DSF, disulfiram]
- prevention of clinical isoflurane metabolism (CYP2E1 [5]): 80–90%

Compound: Nc1ccncc1 [4AP, 4-aminopyridine]
- radioactive species recovered in urine corresponding to the unchanged drug [6]: ~ 90%

Compound: Nc1ccncc1F [3F4AP, 3-fluoro-4-aminopyrdine]
- affinity of CYP2E1 relative to the affinity for 4AP (CYP2E1 [7]): 50 times

Compound: Nc1c(O)cncc1F [5-hydroxy-3F4AP]
- permeability across an artificial brain membrane [8]: low permeability

Compound: Nc1cc[n+]([O-])cc1F [3F4AP N-oxide]
- permeability across an artificial brain membrane [8]: low permeability
